High-throughput results from PubChem.
Only a selection was taken, and hits are over-represented in it overall.
T cruzi HTS – intracellular Trypanosoma cruzi inhibition | actives 4.9% (n = 22,000) | activity score (inhibition), % at 5.01 µM | intracellular Trypanosoma cruzi in host cells, plate reader; in the data active = activity score above about 55%;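 also: parasites and compound incubated about four days before reading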
A1 apoptosis 2 – compounds inhibiting A1, read as caspase activation. caspase activation, % (test concentration not listed). MEF A1-2A-BIM cells, caspase-Glo luminescence, 3 h; percent of clofoctol response, DMSO zero. 24,000 tested, under 10 active; in the data active = caspase activation above about 5.9%
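Test system – A1-2A-BIM-expressing MEF cells · Input – 2500 cells/well · Medium – RPMI-1640 growth medium with 10% FBS · Compound dosing – 50 nL pinned compound · Timing – 3 h compound exposure at 37 °C · Technique – Caspase-Glo luminescence (DEVD substrate) · Evaluation – Caspase-3/7 activity from luminescence increase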
INS-1E ATP HTS – preserves ATP levels in cytokine-treated INS-1E cells. INS-1E cytokine-induced death, ATP luminescence, 48 h; normalised: neutral wells 0, positive control 100. protection from cytokine-induced ATP loss, % at 10 µM. actives 0.1% (n = 20,000);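 active = mean replicate protection from cytokine-induced ATP loss at least 50% and at least 75% of replicates each reaching 50%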
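Assay system: INS-1E rat insulinoma cells. Amount: 8000 cells per well. Medium: phenol-red-free RPMI with 5% fetal bovine serum. Reagent: IL-1β, TNF-α and IFN-γ cytokine mix. Doses: one compound concentration, pin transfer. Schedule: 48 h co-treatment, 10 min post-lysis read. Detection: CellTiter-Glo luminescence measuring cellular ATP.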
A number is an active result.

O=C(N/N=C/c1cc2ccccc2n1S(=O)(=O)c1ccccc1)c1ccccc1O was read as T cruzi HTS inactive, A1 apoptosis 2 inactive and INS-1E ATP HTS inactive.
`C[C@H]1CN([C@@H](C)CO)C(=O)c2cccc(NC(=O)c3nc4ccccc4s3)c2O[C@@H]1CN(C)Cc1ccc(Oc2ccccc2)cc1` gave T cruzi HTS inactive, A1 apoptosis 2 inactive and INS-1E ATP HTS inactive.
Screening C[C@H]1CN([C@@H](C)CO)C(=O)Cc2cc(NC(=O)Nc3cccc4ccccc34)ccc2O[C@H]1CN(C)CC1CCCCC1 returned T cruzi HTS 62 and INS-1E ATP HTS inactive.
`C[C@H]1CN([C@@H](C)CO)C(=O)Cc2cc(NC(=O)Nc3ccc(F)cc3)ccc2O[C@H]1CN(C)Cc1ccc(C(F)(F)F)cc1` gave T cruzi HTS inactive and INS-1E ATP HTS inactive.
Screening C[C@@H]1CCCCO[C@H](CN(C)Cc2ccc(Cl)c(Cl)c2)[C@@H](C)CN([C@H](C)CO)C(=O)c2cc(NC(=O)Nc3ccc(F)cc3)ccc2O1 returned T cruzi HTS 86, A1 apoptosis 2 inactive and INS-1E ATP HTS inactive.
C[C@H]1CN([C@@H](C)CO)C(=O)Cc2cc(NS(=O)(=O)c3ccc(Cl)cc3)ccc2O[C@H]1CN(C)Cc1ccc(C(=O)Nc2ccccc2N)cc1 was read as T cruzi HTS 66, A1 apoptosis 2 inactive and INS-1E ATP HTS inactive.
COc1cc(/C=N/NC(=O)CCCCCCC(=O)Nc2ccccc2O)c(Br)cc1O was read as T cruzi HTS inactive, A1 apoptosis 2 inactive and INS-1E ATP HTS inactive.
C[C@@H]1CN([C@H](C)CO)C(=O)c2cccc(NC(=O)Nc3ccc(F)cc3)c2O[C@H]1CN(C)Cc1ccc(C(F)(F)F)cc1 was read as T cruzi HTS inactive, A1 apoptosis 2 inactive and INS-1E ATP HTS inactive.
Screening Cc1[nH]cnc1/C=N/NC(=O)CCCCC(=O)NO returned T cruzi HTS inactive, A1 apoptosis 2 inactive and INS-1E ATP HTS inactive.
`C[C@@H]1CN([C@H](C)CO)C(=O)CCCn2nncc2CO[C@@H]1CN(C)S(=O)(=O)c1ccc(Oc2ccccc2)cc1` gave T cruzi HTS inactive, A1 apoptosis 2 inactive and INS-1E ATP HTS inactive.
Screening C[C@H](CO)N1C[C@H](C)[C@H](CN(C)Cc2ccc(Oc3ccccc3)cc2)Oc2ccc(NC(=O)CCC(F)(F)F)cc2CC1=O returned T cruzi HTS inactive and INS-1E ATP HTS inactive.
For C[C@H]1CN([C@@H](C)CO)C(=O)c2cccc(NC(=O)Nc3ccc(F)cc3)c2O[C@@H]1CN(C)Cc1ccc(-c2ccccc2)cc1 the results were T cruzi HTS inactive, A1 apoptosis 2 inactive and INS-1E ATP HTS inactive.
Screening COC(=O)CCCCCCC(=O)N/N=C/c1cc(Br)cc(Br)c1O returned T cruzi HTS 62.0, A1 apoptosis 2 inactive and INS-1E ATP HTS inactive.
For C[C@H](CO)N1C[C@H](C)[C@H](CN(C)S(=O)(=O)c2ccccc2)OCCCC[C@H](C)Oc2ccc(NC(=O)Nc3ccc(C(F)(F)F)cc3)cc2C1=O the results were A1 apoptosis 2 inactive.
Screening Cc1noc(C)c1S(=O)(=O)Nc1ccc2c(c1)CC(=O)N([C@H](C)CO)C[C@@H](C)[C@@H](CN(C)Cc1ccc(C(F)(F)F)cc1)O2 returned T cruzi HTS 69.2, A1 apoptosis 2 inactive and INS-1E ATP HTS inactive.
`C[C@H](CO)N1C[C@H](C)[C@H](CN(C)Cc2ccc(Cl)c(Cl)c2)Oc2ccc(NC(=O)Nc3cccc4ccccc34)cc2CC1=O` gave T cruzi HTS 68.5, A1 apoptosis 2 inactive and INS-1E ATP HTS inactive.
`C[C@H](CO)N1C[C@H](C)[C@H](CN(C)C(=O)Nc2cccc3ccccc23)Oc2c(NC(=O)c3ccncc3)cccc2C1=O` gave T cruzi HTS 70, A1 apoptosis 2 inactive and INS-1E ATP HTS inactive.
`NC(=O)NCC#Cc1ccc2c(c1)[C@]1(C(=O)N2)[C@H](C(=O)Nc2nc3ccccc3s2)[C@H]2C(=O)O[C@H](c3ccccc3)[C@H](c3ccccc3)N2[C@@H]1c1ccccc1OCCO` gave A1 apoptosis 2 inactive.
C[C@@H]1CN([C@H](C)CO)C(=O)Cc2cc(NC(=O)Nc3ccc(F)cc3)ccc2O[C@@H]1CN(C)CC1CC1 was read as A1 apoptosis 2 inactive.
C[C@H](CO)N1C[C@H](C)[C@@H](CN(C)Cc2ccc(-c3ccccc3)cc2)Oc2ccc(NC(=O)Nc3ccc(F)cc3)cc2CC1=O was read as A1 apoptosis 2 inactive.
Screening C[C@H](CO)N1C[C@H](C)[C@H](CN(C)Cc2ccc3c(c2)OCO3)Oc2c(NS(C)(=O)=O)cccc2C1=O returned T cruzi HTS inactive, A1 apoptosis 2 inactive and INS-1E ATP HTS inactive.
For C[C@@H]1CN([C@H](C)CO)C(=O)c2cc(NC(=O)Nc3ccc(C(F)(F)F)cc3)ccc2O[C@H]1CN(C)S(=O)(=O)c1ccccc1 the results were T cruzi HTS 70, A1 apoptosis 2 inactive and INS-1E ATP HTS inactive.
For O=C(CCCCCCC(=O)Nc1ccccc1O)N/N=C/c1ccccc1O the results were T cruzi HTS inactive, A1 apoptosis 2 inactive and INS-1E ATP HTS inactive.
O=C(N=NC=C1C=CN(O)C=C1)c1ccccn1 was read as T cruzi HTS inactive, A1 apoptosis 2 inactive and INS-1E ATP HTS inactive.
C[C@@H]1CN([C@@H](C)CO)C(=O)Cc2cc(NS(=O)(=O)c3ccc(F)cc3)ccc2O[C@@H]1CN(C)Cc1ccc(C(F)(F)F)cc1 was read as T cruzi HTS inconclusive, A1 apoptosis 2 inactive and INS-1E ATP HTS inactive.
C[C@H]1CN([C@@H](C)CO)C(=O)c2cccc(NC(=O)c3ccncc3)c2O[C@@H]1CN(C)CC1CCCCC1 was read as T cruzi HTS 86.1, A1 apoptosis 2 inactive and INS-1E ATP HTS inactive.
For [N-]=[N+]=NCc1ccccc1C[C@@]1(C(=O)NCC(O)CO)N=C(c2ccc(OCCCO)cc2)O[C@@H]1c1ccccc1 (stereo not given in full) the results were A1 apoptosis 2 5.9.
For O=C(N/N=C/c1ccc(Br)o1)c1ccccc1O the results were T cruzi HTS inactive, A1 apoptosis 2 inactive and INS-1E ATP HTS inactive.
For C[C@H]1CN([C@@H](C)CO)C(=O)Cc2cc(NC(=O)Cc3cn(C)c4ccccc34)ccc2O[C@@H]1CN(C)Cc1ccc(Cl)c(Cl)c1 the results were A1 apoptosis 2 inactive.
O=C(CCCCCCC(=O)Nc1ccccc1O)N/N=C/c1ccc(OCCO)cc1 was read as T cruzi HTS inactive, A1 apoptosis 2 inactive and INS-1E ATP HTS inactive.
For C[C@@H]1CN([C@H](C)CO)C(=O)c2cccc(NC(=O)c3nc4ccccc4s3)c2O[C@@H]1CN(C)Cc1ccc(-c2ccccc2)cc1 the results were T cruzi HTS inactive, A1 apoptosis 2 inactive and INS-1E ATP HTS inactive.
Screening Cc1ccc(S(=O)(=O)Nc2ccc3c(c2)C(=O)N([C@H](C)CO)C[C@H](C)[C@@H](CN(C)Cc2ccc(-c4ccccc4)cc2)O3)cc1 returned T cruzi HTS inactive and INS-1E ATP HTS inactive.
Cc1[nH]cnc1/C=N/NC(=O)c1ccccc1O was read as T cruzi HTS inactive, A1 apoptosis 2 inactive and INS-1E ATP HTS inactive.
`C[C@@H]1CCCCO[C@H](CN(C)Cc2ccccc2)[C@@H](C)CN([C@H](C)CO)C(=O)c2cc(NC(=O)Nc3ccc(C(F)(F)F)cc3)ccc2O1` gave T cruzi HTS 71, A1 apoptosis 2 inactive and INS-1E ATP HTS inactive.
For C[C@@H]1CN([C@H](C)CO)C(=O)c2cc(NC(=O)Nc3ccc(C(F)(F)F)cc3)ccc2O[C@@H]1CN(C)S(=O)(=O)c1ccccc1 the results were T cruzi HTS inactive, A1 apoptosis 2 inactive and INS-1E ATP HTS inactive.
